Active and inactive are the calls of the source. No cut-off for these calls is given here.
Experiments:
Type in all cases: cell-based
[1] = target: Histone-lysine N-methyltransferase EZH2 (Homo sapiens) (UniProt Q15910); test: Inhibition of EZH2 in human A549 cells assessed as increase in IFN-gamma-induced CXCL10 level for 24 hrs by ELISA
Method in brief: (§1)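 A549 cells were pretreated for two four-day cycles with 2 μM UNC1999 or with DMSO. They were seeded at 3×10^4/well, allowed to settle for 4 h, then given the indicated concentrations of IFNγ, IL1β, LPS or TNFα for 24 h. Secreted IL6, IL8 or CXCL10 in the supernatant was measured by ELISA in duplicate. n = 3; ANOVA followed by Fisher test.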

[2] = target: Histone-lysine N-methyltransferase EZH2 (Homo sapiens) (UniProt Q15910); test: Inhibition of EZH2 in human HeLa cells assessed as effect on PITX2 mRNA level after 6 hrs by RT-PCR analysis
Method in brief: (§2)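 Cells were treated for two four-day cycles with 2 μM GSK343 or UNC1999, then left untreated or stimulated with human IFNγ for 6 h. mRNA was measured by reverse transcription quantitative PCR and normalized to β-actin. Three biological replicates were run per treatment group.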

[3] = target: Histone-lysine N-methyltransferase EZH2 (Homo sapiens) (UniProt Q15910); test: Inhibition of EZH2 in human A549 cells assessed as increase in TNF-alpha-induced CXCL-10 level for 24 hrs by multiplexing laser bead assay
Method in brief: (§3)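 A549 cells were pretreated with vehicle or UNC1999 over two four-day cycles at 2 μM. They were seeded at 3×10^4/well, rested for 4 h, then exposed for 24 h to no stimulus, 5 μg/ml E. coli LPS or 10 U/ml TNFα. Secreted cytokines in the supernatants were quantified by a 41-plex laser bead assay.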

[4] = target: Histone-lysine N-methyltransferase EZH2 (Homo sapiens) (UniProt Q15910); test: Inhibition of EZH2 in human A549 cells assessed as increase in TNF-alpha-induced VEGFA level for 24 hrs by multiplexing laser bead assay; method in brief: as §3
[5] = target: Histone-lysine N-methyltransferase EZH2 (Homo sapiens) (UniProt Q15910); test: Inhibition of EZH2 in human ASPC1 cells assessed as increase in IFN-gamma-induced SUZ12-repressed ISGs mRNA level after 6 hrs by RT-PCR analysis; method in brief: as §2
[6] = target: Histone-lysine N-methyltransferase EZH2 (Homo sapiens) (UniProt Q15910); test: Inhibition of EZH2 in human A549 cells assessed as increase in LPS-induced CSF-3 level for 24 hrs by multiplexing laser bead assay; method in brief: as §3
[7] = target: Histone-lysine N-methyltransferase EZH2 (Homo sapiens) (UniProt Q15910); test: Inhibition of EZH2 in human A549 cells assessed as increase in TNF-alpha-induced CCL-5 level for 24 hrs by multiplexing laser bead assay; method in brief: as §3
[8] = target: Histone-lysine N-methyltransferase EZH2 (Homo sapiens) (UniProt Q15910); test: Inhibition of EZH2 in human MCF7 cells assessed as effect on PITX2 mRNA level after 6 hrs by RT-PCR analysis in presence of IFN-gamma
Method in brief: (§4)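 Cells pretreated for two 4-day cycles with 2 µM GSK343 or UNC1999, then left unstimulated or given human IFNγ for 6 h. RNA reverse-transcribed and measured by quantitative PCR, normalized to β-actin. Three biological replicates per treatment group.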

[9] = target: Histone-lysine N-methyltransferase EZH2 (Homo sapiens) (UniProt Q15910); test: Inhibition of EZH2 in human HeLa cells assessed as effect on PITX2 mRNA level after 6 hrs by RT-PCR analysis in presence of IFN-gamma; method in brief: as §2
[10] = target: Histone-lysine N-methyltransferase EZH2 (Homo sapiens) (UniProt Q15910); test: Inhibition of EZH2 in human A549 cells assessed as decrease in H3K27me3 levels at 2 uM after 6 hrs by Western blot analysis
[11] = target: Histone-lysine N-methyltransferase EZH2 (Homo sapiens) (UniProt Q15910); test: Inhibition of EZH2 in human A549 cells assessed as increase in TNF-alpha-induced PDGFA level for 24 hrs by multiplexing laser bead assay; method in brief: as §3
[12] = target: Histone-lysine N-methyltransferase EZH2 (Homo sapiens) (UniProt Q15910); test: Inhibition of EZH2 in human A549 cells assessed as effect on PITX2 mRNA level after 6 hrs by RT-PCR analysis in presence of IFN-gamma; method in brief: as §2
[13] = target: Histone-lysine N-methyltransferase EZH2 (Homo sapiens) (UniProt Q15910); test: Inhibition of EZH2 in human A549 cells assessed as effect on IRF1 mRNA level after 6 hrs by RT-PCR analysis in presence of IFN-gamma; method in brief: as §2
[14] = target: Histone-lysine N-methyltransferase EZH2 (Homo sapiens) (UniProt Q15910); test: Inhibition of EZH2 in human ASPC1 cells assessed as effect on IRF1 mRNA level after 6 hrs by RT-PCR analysis; method in brief: as §2
[15] = target: Histone-lysine N-methyltransferase EZH2 (Homo sapiens) (UniProt Q15910); test: Inhibition of EZH2 in human A549 cells assessed as increase in LPS-induced PDGFA level for 24 hrs by multiplexing laser bead assay; method in brief: as §3
[16] = target: Histone-lysine N-methyltransferase EZH2 (Homo sapiens) (UniProt Q15910); test: Inhibition of EZH2 in human A549 cells assessed as effect on HPRT mRNA level after 6 hrs by RT-PCR analysis in presence of IFN-gamma; method in brief: as §2
[17] = target: Histone-lysine N-methyltransferase EZH2 (Homo sapiens) (UniProt Q15910); test: Inhibition of EZH2 in human A549 cells assessed as increase in TNF-alpha-induced IL-6 level for 24 hrs by ELISA; method in brief: as §1
[18] = target: Histone-lysine N-methyltransferase EZH2 (Homo sapiens) (UniProt Q15910); test: Inhibition of EZH2 in human ASPC1 cells assessed as effect on IRF1 mRNA level after 6 hrs by RT-PCR analysis in presence of IFN-gamma; method in brief: as §2
[19] = target: Histone-lysine N-methyltransferase EZH2 (Homo sapiens) (UniProt Q15910); test: Inhibition of EZH2 in human HeLa cells assessed as effect on IRF1 mRNA level after 6 hrs by RT-PCR analysis; method in brief: as §2
[20] = target: Histone-lysine N-methyltransferase EZH2 (Homo sapiens) (UniProt Q15910); test: Inhibition of EZH2 in human A549 cells assessed as increase in LPS-induced CCL-5 level for 24 hrs by multiplexing laser bead assay; method in brief: as §3
[21] = target: Histone-lysine N-methyltransferase EZH2 (Homo sapiens) (UniProt Q15910); test: Inhibition of EZH2 in human ASPC1 cells assessed as effect on HPRT mRNA level after 6 hrs by RT-PCR analysis in presence of IFN-gamma; method in brief: as §2
[22] = target: Histone-lysine N-methyltransferase EZH2 (Homo sapiens) (UniProt Q15910); test: Inhibition of EZH2 in human A549 cells assessed as increase in TNF-alpha-induced CCL7 level for 24 hrs by multiplexing laser bead assay; method in brief: as §3
[23] = target: Histone-lysine N-methyltransferase EZH2 (Homo sapiens) (UniProt Q15910); test: Inhibition of EZH2 in human MCF7 cells assessed as effect on IRF1 mRNA level after 6 hrs by RT-PCR analysis in presence of IFN-gamma; method in brief: as §4
[24] = target: Histone-lysine N-methyltransferase EZH2 (Homo sapiens) (UniProt Q15910); test: Inhibition of EZH2 in human A549 cells assessed as increase in LPS-induced TGF-A level for 24 hrs by multiplexing laser bead assay; method in brief: as §3
[25] = target: Histone-lysine N-methyltransferase EZH2 (Homo sapiens) (UniProt Q15910); test: Inhibition of EZH2 in human A549 cells assessed as increase in TNF-alpha-induced TGFA level for 24 hrs by multiplexing laser bead assay; method in brief: as §3
[26] = target: Histone-lysine N-methyltransferase EZH2 (Homo sapiens) (UniProt Q15910); test: Inhibition of EZH2 in human A549 cells assessed as increase in LPS-induced VEGF-A level for 24 hrs by multiplexing laser bead assay; method in brief: as §3
[27] = target: Histone-lysine N-methyltransferase EZH2 (Homo sapiens) (UniProt Q15910); test: Inhibition of EZH2 in human AsPC1 cells assessed as decrease in H3K27me3 levels at 2 uM after 6 hrs by Western blot analysis

Chain of Histone-lysine N-methyltransferase EZH2 (Homo sapiens) (Q15910 whole entry, looked up): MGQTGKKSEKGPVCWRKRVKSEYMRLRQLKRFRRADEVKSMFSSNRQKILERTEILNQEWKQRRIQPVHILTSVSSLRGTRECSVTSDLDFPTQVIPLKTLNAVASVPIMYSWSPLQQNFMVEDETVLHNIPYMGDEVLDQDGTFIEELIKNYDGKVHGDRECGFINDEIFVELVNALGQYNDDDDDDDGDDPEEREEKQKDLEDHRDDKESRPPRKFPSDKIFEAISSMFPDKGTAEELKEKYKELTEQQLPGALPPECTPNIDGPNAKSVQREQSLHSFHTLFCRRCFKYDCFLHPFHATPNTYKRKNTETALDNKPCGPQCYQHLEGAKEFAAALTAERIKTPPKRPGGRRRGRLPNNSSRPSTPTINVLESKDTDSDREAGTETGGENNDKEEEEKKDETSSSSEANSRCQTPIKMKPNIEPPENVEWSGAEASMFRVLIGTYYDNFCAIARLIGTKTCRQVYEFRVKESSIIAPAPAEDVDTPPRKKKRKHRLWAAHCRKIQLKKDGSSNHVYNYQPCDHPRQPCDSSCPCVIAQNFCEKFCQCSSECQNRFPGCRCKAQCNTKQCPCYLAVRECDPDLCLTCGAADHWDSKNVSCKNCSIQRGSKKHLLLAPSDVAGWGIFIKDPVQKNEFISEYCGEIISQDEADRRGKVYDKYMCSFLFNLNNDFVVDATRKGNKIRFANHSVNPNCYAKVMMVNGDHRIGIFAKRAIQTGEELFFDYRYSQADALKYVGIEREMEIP

inhibition [1]: Active
inhibition [2]: inactive
inhibition [3]: Active
inhibition [4]: Active
inhibition [5]: Active
inhibition [6]: Active
inhibition [7]: Active
inhibition [8]: inactive
inhibition [9]: inactive
inhibition [10]: Active
inhibition [11]: Active
inhibition [12]: inactive
inhibition [13]: inactive
inhibition [14]: inactive
inhibition [15]: Active
inhibition [16]: inactive
inhibition [17]: Active
inhibition [18]: inactive
inhibition [19]: inactive
inhibition [20]: Active
inhibition [21]: inactive
inhibition [22]: Active
inhibition [23]: inactive
inhibition [24]: Active
inhibition [25]: Active
inhibition [26]: Active
inhibition [27]: Active
Compound: CCCc1cc(C)[nH]c(=O)c1CNC(=O)c1cc(-c2ccc(N3CCN(C(C)C)CC3)nc2)cc2c1cnn2C(C)C
